According to ChEMBL document CHEMBL3875170, “2-Methyl-4/5-nitroimidazole derivatives potentiated against sexually transmitted Trichomonas: Design, synthesis, biology and 3D-QSAR study” (Eur J Med Chem, 2016):
≈ marks a conversion by molar mass, not a printed value.

Key:
Trichomonas vaginalis [1] = test: Antiparasitic activity against metronidazole sensitive Trichomonas vaginalis ATCC 33592 after 48 hrs by trypan blue exclusion assay; format: functional; settings: ATCC 33592, 48 h
Trichomonas vaginalis [2] = test: Antiparasitic activity against metronidazole resistant Trichomonas vaginalis ATCC 50143 after 48 hrs by trypan blue exclusion assay; format: functional; settings: ATCC 50143, 48 h
Method in brief: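 T. vaginalis trophozoites ([…]), log phase, grown in TYM with 10% FCS, vitamin mix and penicillin/streptomycin at 37 °C. Test agents from DMSO stocks serially diluted in TYM; DMSO/TYM vehicle controls. Anaerobic incubation at 37 °C with microscopic viability checks from 3 to 48 h by trypan blue exclusion. MIC is the lowest concentration killing all cells by 48 h. Repeated three times.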

[3] = Cytotoxicity against human HeLa cells after 24 hrs by MTT assay; format: toxicity, cell-based
Method in brief: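 HeLa cells seeded at 2 × 10⁴ per well in DMEM with 10% FCS, in triplicate, and held 24 h at 37 °C in 5% CO₂. Exposed to compound dilutions for 24 h; controls received 0.05% DMSO. MTT in PBS pH 7.4 added, formazan dissolved in DMSO, OD540 read. IC50 taken as the concentration killing 50% of cells.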

[4] = Selectivity index, ratio of IC50 for human HeLa cells to MIC for metronidazole sensitive Trichomonas vaginalis ATCC 33592; format: toxicity, cell-based; settings: read-out: Selectivity Index
Method in brief: (§1)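 SI is HeLa IC50 divided by parasite MIC. HeLa cells seeded at 2 × 10⁴/well in triplicate in DMEM with 10% FCS, 24 h at 37 °C in 5% CO2. Medium then replaced with compound dilutions (0.05% DMSO controls) for 24 h. Viability by MTT read at OD540; IC50 is the concentration killing 50% of cells. MIC from 48 h trypan blue parasite killing in TYM.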

[5] = Selectivity index, ratio of IC50 for human HeLa cells to MIC for metronidazole resistant Trichomonas vaginalis ATCC 50143; format: toxicity, cell-based; settings: read-out: Selectivity Index; method in brief: as §1
Trichomonas vaginalis [6] = test: Potency index, ratio of metronidazole MIC to compound MIC for metronidazole resistant Trichomonas vaginalis ATCC 50143; format: functional
Trichomonas vaginalis [7] = test: Potency index, ratio of metronidazole MIC to compound MIC for metronidazole sensitive Trichomonas vaginalis ATCC 33592; format: functional

SMILES	MIC (Trichomonas vaginalis [1])	MIC (Trichomonas vaginalis [2])	IC50 at 24 h [3]	selectivity ratio [4]	selectivity ratio [5]	Ratio (Trichomonas vaginalis [6])	Ratio (Trichomonas vaginalis [7])
Cc1ncc([N+](=O)[O-])n1CC(O)CN1CCCC(C)C1 (racemic)	22.2 µM (≈ 6.26 µg/mL)	88.7 µM (≈ 25 µg/mL)	> 5 mM	> 227	> 56	<=12.7	
Cc1ncc([N+](=O)[O-])n1CC(O)CN1CCCCC1 (racemic)	23.3 µM (≈ 6.26 µg/mL)	187 µM (≈ 50.1 µg/mL)	> 5 mM	> 217	> 26	<=12.7	
Cc1ncc([N+](=O)[O-])n1CC(O)CN1CCC(Cc2ccccc2)CC1 (racemic)	34.9 µM (≈ 12.5 µg/mL)	140 µM (≈ 50.1 µg/mL)	1.43 mM	40	10	<=12.7	
Cc1ncc([N+](=O)[O-])n1CC(O)Cn1cnc([N+](=O)[O-])c1 (racemic)	26.4 µM (≈ 7.81 µg/mL)	106 µM (≈ 31.3 µg/mL)	> 5 mM	> 192	> 47	<=12.7	
Cc1ncc([N+](=O)[O-])n1CC(O)Cn1nnc2ccccc21 (racemic)	25.9 µM (≈ 7.82 µg/mL)	41.4 µM (≈ 12.5 µg/mL)	4.24 mM	169	103	<=12.7	
Cc1nc([N+](=O)[O-])cn1CC(O)Cn1c([N+](=O)[O-])cnc1C (racemic)	50.4 µM (≈ 15.6 µg/mL)	101 µM (≈ 31.3 µg/mL)	4.35 mM	86	43	<=12.7	
Cc1ncc([N+](=O)[O-])n1CC(O)CN1CCC(C)CC1 (racemic)	44.3 µM (≈ 12.5 µg/mL)	177 µM (≈ 50.1 µg/mL)	> 5 mM	> 113	> 28	<=12.7	
Cc1ncc([N+](=O)[O-])n1CC(O)CN1CCCC1 (racemic)	49.2 µM (≈ 12.5 µg/mL)	197 µM (≈ 50.1 µg/mL)	> 5 mM	> 102	> 25	<=12.7	
Cc1ncc([N+](=O)[O-])n1CC(O)Cn1nccn1 (racemic)	31 µM (≈ 7.82 µg/mL)	49.6 µM (≈ 12.5 µg/mL)	> 5 mM	> 161	> 102	<=12.7	
Cc1ncc([N+](=O)[O-])n1CC(O)Cn1cncn1 (racemic)	31 µM (≈ 7.82 µg/mL)	99.2 µM (≈ 25 µg/mL)	4.97 mM	160	50	<=12.7	
Cc1nc([N+](=O)[O-])cn1CC(O)CSC(=S)N1CCN(c2ccccc2)CC1 (racemic)	22.7 µM (≈ 9.56 µg/mL)	297 µM (≈ 125 µg/mL)	> 5 mM	> 227	> 16	<=12.7	
Cc1ncc([N+](=O)[O-])n1CC(O)CN1CCCCCC1 (racemic)	22.2 µM (≈ 6.26 µg/mL)	44.3 µM (≈ 12.5 µg/mL)	> 5 mM	> 227	> 113	<=12.7	
Cc1ncc([N+](=O)[O-])n1CC(O)CN1CCN(c2cccc(Cl)c2)CC1 (racemic)	132 µM (≈ 50.1 µg/mL)	330 µM (≈ 125 µg/mL)	1.44 mM	10	4	<=12.7	
Cc1ncc([N+](=O)[O-])n1CC(O)CN1CCN(c2ccco2)CC1 (racemic)	21.5 µM (≈ 7.21 µg/mL)	172 µM (≈ 57.7 µg/mL)	3.52 mM	163	20	<=12.7	
Cc1ncc([N+](=O)[O-])n1CC(O)CSC(=S)N1CCN(c2ccccc2F)CC1 (racemic)	14.2 µM (≈ 6.25 µg/mL)	56.9 µM (≈ 25 µg/mL)	3.24 mM	227	56	<=12.7	<=2.4
CCOC(=O)N1CCN(C(=S)SCC(O)Cn2c([N+](=O)[O-])cnc2C)CC1 (racemic)	15 µM (≈ 6.25 µg/mL)	60 µM (≈ 25 µg/mL)	1.61 mM	107	26	<=12.7	<=2.4
Cc1ncc([N+](=O)[O-])n1CC(O)CN1C(C)CCCC1C (racemic)	42.2 µM (≈ 12.5 µg/mL)	84.5 µM (≈ 25 µg/mL)	> 5 mM	> 119	> 59	<=12.7	
Cc1ncc([N+](=O)[O-])n1CC(O)CSC(=S)N1CCN(c2cccc(Cl)c2)CC1 (racemic)	17.2 µM (≈ 7.82 µg/mL)	68.7 µM (≈ 31.3 µg/mL)	1.08 mM	62	15	<=12.7	<=2.4
Cc1ncc([N+](=O)[O-])n1CC(O)CSC(=S)N1CCN(c2cccc(Cl)c2Cl)CC1 (racemic)	16 µM (≈ 7.83 µg/mL)	128 µM (≈ 62.7 µg/mL)	1 mM	62	7	<=12.7	<=2.4
Cc1ncc([N+](=O)[O-])n1CC(O)Cn1cnc2ccccc21 (racemic)	25.9 µM (≈ 7.82 µg/mL)	83 µM (≈ 25 µg/mL)	4.53 mM	181	54	<=12.7	
Cc1ncc([N+](=O)[O-])n1CC(O)CN1CCOCC1 (racemic) [MORINIDAZOLE]	46.3 µM (≈ 12.5 µg/mL)	92.6 µM (≈ 25 µg/mL)	> 5 mM	> 108	> 54	<=12.7	
